Data reported in ChEMBL document CHEMBL4177662, “Phosphamide-containing diphenylpyrimidine analogues (PA-DPPYs) as potent focal adhesion kinase (FAK) inhibitors with enhanced activity against pancreatic cancer cell lines” (Bioorg Med Chem, 2017).
pIC50: −log10 of the molar value.

What was measured:
[1] = Antiproliferative activity against human HPDE6c7 cells after 72 hrs by MTT assay; assay type: cell-based; conditions: HPDE6c7, 72 h
Procedure, shortened: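 Cells grown in DMEM with 10% FBS and 1% penicillin-streptomycin at 37 °C, 5% CO2. Seeded at 4,000 to 5,000 cells/well, cultured one day, then exposed to compounds for 72 h at 1.25 to 40 μmol/L, five replicates per concentration. MTT absorbance read at 570 nm. IC50 from five-point dose-response curves; mean of at least three separate experiments.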

[2] = system: ASPC1; assay: Induction of apoptosis in human Aspc-1 cells assessed as late apoptotic cells at 2.5 uM after 72 hrs by Annexin V-FITC/propidium iodide staining-based flow cytometry (reference value: 0%); assay type: functional
Procedure, shortened: (§1)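 AsPC-1 cells (3 to 5×10^5 per well) were treated with DMSO solvent control or compound for 72 h in medium with 5% FBS. Cells were then stained with Annexin V-FITC and propidium iodide and analysed by flow cytometry. One representative experiment shown.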

[3] = system: ASPC1; assay: Induction of apoptosis in human Aspc-1 cells assessed as viable cells at 2.5 uM after 72 hrs by Annexin V-FITC/propidium iodide staining-based flow cytometry (reference value: 100%); assay type: functional; conditions: ASPC1, 72 h, read-out: Activity; procedure, shortened: as §1
[4] = system: ASPC1; assay: Induction of apoptosis in human Aspc-1 cells assessed as early apoptotic cells at 10 uM after 72 hrs by Annexin V-FITC/propidium iodide staining-based flow cytometry (reference value: 0%); assay type: functional; procedure, shortened: as §1
[5] = system: ASPC1; assay: Induction of apoptosis in human Aspc-1 cells assessed as necrotic cells at 10 uM after 72 hrs by Annexin V-FITC/propidium iodide staining-based flow cytometry (reference value: 0%); assay type: functional; procedure, shortened: as §1
[6] = system: ASPC1; assay: Cell cycle arrest in human Aspc-1 cells assessed as accumulation at S phase at 1 uM after 72 hrs by propidium iodide staining-based flow cytometry (reference value: 59.70%); assay type: functional
[7] = system: ASPC1; assay: Cell cycle arrest in human Aspc-1 cells assessed as accumulation at G2/M phase at 2.5 uM after 72 hrs by propidium iodide staining-based flow cytometry (reference value: 0.89%); assay type: functional
[8] = system: ASPC1; assay: Cell cycle arrest in human Aspc-1 cells assessed as accumulation at S phase at 5 uM after 72 hrs by propidium iodide staining-based flow cytometry (reference value: 59.70%); assay type: functional
[9] = system: ASPC1; assay: Cell cycle arrest in human Aspc-1 cells assessed as accumulation at G2/M phase at 5 uM after 72 hrs by propidium iodide staining-based flow cytometry (reference value: 0.89%); assay type: functional
[10] = target: Protein-tyrosine kinase 2-beta (Homo sapiens) (UniProt Q14289); assay: Inhibition of recombinant full length GST-tagged human PYK2 cytoplasmic domain expressed in baculovirus expression system at 100 nM relative to control
Chain of Protein-tyrosine kinase 2-beta (Homo sapiens) (Q14289 whole entry, looked up, the tested form may be a part): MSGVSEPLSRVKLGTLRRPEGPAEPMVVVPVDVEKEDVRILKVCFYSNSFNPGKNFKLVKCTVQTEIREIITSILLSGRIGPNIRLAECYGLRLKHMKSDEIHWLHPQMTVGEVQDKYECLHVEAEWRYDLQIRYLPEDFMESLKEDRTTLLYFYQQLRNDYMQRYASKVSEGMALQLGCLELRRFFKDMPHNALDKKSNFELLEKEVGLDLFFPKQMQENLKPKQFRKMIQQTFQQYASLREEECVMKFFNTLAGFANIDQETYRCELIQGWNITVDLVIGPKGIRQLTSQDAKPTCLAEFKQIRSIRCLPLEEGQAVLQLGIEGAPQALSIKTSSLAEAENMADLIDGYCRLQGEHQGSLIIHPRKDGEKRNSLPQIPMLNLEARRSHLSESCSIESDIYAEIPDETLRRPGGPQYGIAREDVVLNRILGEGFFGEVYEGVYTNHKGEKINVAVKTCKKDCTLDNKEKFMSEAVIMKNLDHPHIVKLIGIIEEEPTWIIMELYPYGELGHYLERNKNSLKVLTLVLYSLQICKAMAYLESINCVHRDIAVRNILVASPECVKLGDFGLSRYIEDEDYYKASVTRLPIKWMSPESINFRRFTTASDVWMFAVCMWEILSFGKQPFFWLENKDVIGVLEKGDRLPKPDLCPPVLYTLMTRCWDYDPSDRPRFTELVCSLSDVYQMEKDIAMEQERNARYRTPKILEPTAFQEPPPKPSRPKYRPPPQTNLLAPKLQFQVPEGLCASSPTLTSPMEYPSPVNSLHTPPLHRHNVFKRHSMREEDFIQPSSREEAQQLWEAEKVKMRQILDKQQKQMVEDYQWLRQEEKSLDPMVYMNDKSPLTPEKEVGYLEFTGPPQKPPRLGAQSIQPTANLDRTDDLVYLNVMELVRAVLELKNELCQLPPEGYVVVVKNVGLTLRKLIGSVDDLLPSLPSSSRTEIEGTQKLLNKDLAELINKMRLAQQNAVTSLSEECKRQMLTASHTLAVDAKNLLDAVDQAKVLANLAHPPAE
Procedure, shortened: (§2)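 SelectScreen biochemical kinase profiling service; percent inhibition of each kinase at a single compound concentration of 100 nM.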

[11] = target: Tyrosine-protein kinase receptor UFO (Homo sapiens) (UniProt P30530); assay: Inhibition of GST-tagged human AXL (473 end residues) at 100 nM relative to control; procedure, shortened: as §2
Chain of Tyrosine-protein kinase receptor UFO (Homo sapiens) (P30530 whole entry, the tested form may be a part): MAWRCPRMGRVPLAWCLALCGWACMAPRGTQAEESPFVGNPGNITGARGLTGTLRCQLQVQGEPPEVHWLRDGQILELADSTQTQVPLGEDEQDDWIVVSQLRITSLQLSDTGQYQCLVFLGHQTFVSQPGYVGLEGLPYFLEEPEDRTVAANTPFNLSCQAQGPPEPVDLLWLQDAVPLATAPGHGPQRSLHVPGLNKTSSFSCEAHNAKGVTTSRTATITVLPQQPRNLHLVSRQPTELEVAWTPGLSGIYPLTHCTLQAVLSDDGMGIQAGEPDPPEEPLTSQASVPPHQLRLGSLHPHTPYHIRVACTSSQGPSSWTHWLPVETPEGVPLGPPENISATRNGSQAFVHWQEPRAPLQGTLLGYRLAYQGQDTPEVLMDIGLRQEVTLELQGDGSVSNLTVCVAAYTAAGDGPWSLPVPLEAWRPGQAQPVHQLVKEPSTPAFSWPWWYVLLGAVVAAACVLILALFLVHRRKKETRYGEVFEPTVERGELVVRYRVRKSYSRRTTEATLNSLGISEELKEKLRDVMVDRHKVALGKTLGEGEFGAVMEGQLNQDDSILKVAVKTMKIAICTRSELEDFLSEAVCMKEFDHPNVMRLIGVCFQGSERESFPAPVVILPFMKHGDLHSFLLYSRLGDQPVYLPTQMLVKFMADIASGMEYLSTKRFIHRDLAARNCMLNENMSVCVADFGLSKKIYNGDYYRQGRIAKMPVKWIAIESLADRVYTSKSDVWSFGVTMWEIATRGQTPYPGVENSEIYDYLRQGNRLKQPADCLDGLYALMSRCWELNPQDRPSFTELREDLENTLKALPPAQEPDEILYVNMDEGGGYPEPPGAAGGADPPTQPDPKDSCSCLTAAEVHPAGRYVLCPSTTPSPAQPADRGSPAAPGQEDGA

[12] = system: Epidermal growth factor receptor (Homo sapiens), P00533 [T790M]; assay: Inhibition of recombinant GST-tagged human EGFR cytoplasmic domain (668 to 1210 residues) T790M mutant expressed in baculovirus expression system at 100 nM relative to control
Chain of Epidermal growth factor receptor (Homo sapiens), P00533 [T790M] (P00533 whole entry T790M, the tested form may be a part): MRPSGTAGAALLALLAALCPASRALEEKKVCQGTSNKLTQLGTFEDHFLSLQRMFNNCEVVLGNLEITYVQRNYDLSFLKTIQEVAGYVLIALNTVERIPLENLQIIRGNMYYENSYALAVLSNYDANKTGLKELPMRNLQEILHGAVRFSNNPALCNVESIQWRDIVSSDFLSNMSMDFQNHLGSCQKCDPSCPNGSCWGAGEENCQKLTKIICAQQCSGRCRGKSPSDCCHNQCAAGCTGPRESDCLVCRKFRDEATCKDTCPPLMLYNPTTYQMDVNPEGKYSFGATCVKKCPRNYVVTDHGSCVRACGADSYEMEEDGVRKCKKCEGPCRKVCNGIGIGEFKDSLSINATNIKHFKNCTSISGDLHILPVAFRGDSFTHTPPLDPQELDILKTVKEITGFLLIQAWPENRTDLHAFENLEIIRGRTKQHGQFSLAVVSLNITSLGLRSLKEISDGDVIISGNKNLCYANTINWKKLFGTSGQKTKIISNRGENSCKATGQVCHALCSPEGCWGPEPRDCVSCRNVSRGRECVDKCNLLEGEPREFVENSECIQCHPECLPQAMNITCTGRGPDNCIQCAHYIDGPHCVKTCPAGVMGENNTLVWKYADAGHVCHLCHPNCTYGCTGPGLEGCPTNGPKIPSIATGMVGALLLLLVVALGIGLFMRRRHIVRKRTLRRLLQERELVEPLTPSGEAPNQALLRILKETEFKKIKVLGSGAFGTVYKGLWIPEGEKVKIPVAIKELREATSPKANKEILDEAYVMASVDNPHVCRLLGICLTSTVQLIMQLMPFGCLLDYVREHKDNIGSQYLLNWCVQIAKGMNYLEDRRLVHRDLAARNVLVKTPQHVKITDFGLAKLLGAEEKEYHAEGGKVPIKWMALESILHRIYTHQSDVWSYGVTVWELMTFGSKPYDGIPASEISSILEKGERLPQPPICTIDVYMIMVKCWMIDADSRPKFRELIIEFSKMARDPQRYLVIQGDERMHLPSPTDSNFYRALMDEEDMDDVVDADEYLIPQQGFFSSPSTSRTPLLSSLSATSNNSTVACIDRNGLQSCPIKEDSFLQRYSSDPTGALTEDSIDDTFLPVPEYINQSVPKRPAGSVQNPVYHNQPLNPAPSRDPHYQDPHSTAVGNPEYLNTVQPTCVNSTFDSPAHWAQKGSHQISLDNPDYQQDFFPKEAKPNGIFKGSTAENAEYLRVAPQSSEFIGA
Procedure, shortened: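 Part of a small kinase-panel profile run by an outsourced biochemical profiling service. The test compound was given at a single concentration of 100 nM, and activity was reported as percent inhibition rate.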

[13] = target: T1, Tyrosine-protein kinase JAK3 (Homo sapiens) (UniProt P52333); assay: Inhibition of recombinant GST-tagged human JAK3 catalytic domain (781 to 1124 residues) expressed in baculovirus expression system at 100 nM relative to control; procedure, shortened: as §2
T1 sequence (whole entry): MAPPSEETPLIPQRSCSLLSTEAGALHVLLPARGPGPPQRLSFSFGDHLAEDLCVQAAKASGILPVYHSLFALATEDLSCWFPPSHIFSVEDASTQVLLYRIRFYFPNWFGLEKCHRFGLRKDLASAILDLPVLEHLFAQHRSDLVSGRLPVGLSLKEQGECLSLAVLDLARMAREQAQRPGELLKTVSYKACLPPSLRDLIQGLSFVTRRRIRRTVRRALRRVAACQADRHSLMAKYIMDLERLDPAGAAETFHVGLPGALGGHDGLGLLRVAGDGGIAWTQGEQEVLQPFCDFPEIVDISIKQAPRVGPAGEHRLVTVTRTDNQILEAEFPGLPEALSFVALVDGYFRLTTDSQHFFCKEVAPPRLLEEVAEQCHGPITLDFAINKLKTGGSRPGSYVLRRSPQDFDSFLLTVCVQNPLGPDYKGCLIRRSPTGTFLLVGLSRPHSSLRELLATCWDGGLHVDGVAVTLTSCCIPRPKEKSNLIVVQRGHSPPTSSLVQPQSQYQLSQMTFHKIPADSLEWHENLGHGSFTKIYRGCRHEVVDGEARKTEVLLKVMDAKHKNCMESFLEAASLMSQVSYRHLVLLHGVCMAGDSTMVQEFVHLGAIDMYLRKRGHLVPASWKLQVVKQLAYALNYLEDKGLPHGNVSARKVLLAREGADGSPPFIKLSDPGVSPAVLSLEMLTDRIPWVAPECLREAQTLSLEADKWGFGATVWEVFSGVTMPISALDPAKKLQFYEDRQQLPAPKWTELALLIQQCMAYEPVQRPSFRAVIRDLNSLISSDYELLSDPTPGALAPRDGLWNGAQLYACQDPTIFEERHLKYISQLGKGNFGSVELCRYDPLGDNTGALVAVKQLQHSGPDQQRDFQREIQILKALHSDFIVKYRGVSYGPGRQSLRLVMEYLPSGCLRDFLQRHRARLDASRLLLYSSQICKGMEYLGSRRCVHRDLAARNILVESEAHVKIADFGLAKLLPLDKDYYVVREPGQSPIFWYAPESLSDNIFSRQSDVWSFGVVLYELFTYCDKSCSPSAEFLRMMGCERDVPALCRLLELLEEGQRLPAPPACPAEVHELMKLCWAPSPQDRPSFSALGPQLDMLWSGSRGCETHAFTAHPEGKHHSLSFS

[14] = system: ASPC1; assay: Antiproliferative activity against human Aspc-1 cells assessed as cell viability at 0.5 uM after 72 hrs by MTT assay (reference value: 97%); assay type: functional; conditions: ASPC1, 72 h, read-out: Activity
[15] = system: ASPC1; assay: Antiproliferative activity against human Aspc-1 cells assessed as cell viability at 4 uM after 48 hrs by MTT assay (reference value: 98.1%); assay type: functional; conditions: ASPC1, 48 h, read-out: Activity
[16] = system: ASPC1; assay: Antiproliferative activity against human Aspc-1 cells assessed as cell viability at 8 uM after 24 hrs by MTT assay (reference value: 100%); assay type: functional; conditions: ASPC1, 24 h, read-out: Activity
[17] = system: PANC-1 (human); assay: Antiproliferative activity against human PANC-1 cells assessed as cell viability at 8 uM after 24 hrs by MTT assay (reference value: 100%); conditions: PANC-1, 24 h
[18] = system: PANC-1 (human); assay: Antiproliferative activity against human PANC-1 cells assessed as cell viability at 4 uM after 48 hrs by MTT assay (reference value: 98.8%); conditions: PANC-1, 48 h

CCOP(=O)(CCCOc1ccc(Nc2ncc([N+](=O)[O-])c(Nc3ccccc3C(=O)NC)n2)cc1)N1CCOCC1 (stereo not drawn)
pIC50 [1]: < 4.70
Activity [2]: 20.7%
viability at 2.5 µM [3]: 55.3%
Activity [4]: 16.6%
Activity [5]: 0.4%
Activity [6]: 48.41%
Activity [7]: 16.54%
Activity [8]: 37.82%
Activity [9]: 22.11%
inhibition [10]: 71%
inhibition [11]: 60%
inhibition [12]: 45%
inhibition [13]: 26%
viability at 0.5 µM [14]: 94.4%
viability at 4 µM [15]: 47.7%
viability at 8 µM [16]: 56.8%
viability at 8 µM [17]: 87.3%
viability at 4 µM [18]: 61.6%
